Source: PubChem (several laboratories)
UCH37 DUB inh – inhibitors of human UCH37 deubiquitinase, primary screen, biochemical, Ub-AMC cleavage, fluorescence | Ubiquitin carboxyl-terminal hydrolase isozyme L5 (Homo sapiens), Q9Y5K5 | purified proteasome/UCH37 | inhibition, % (no concentration beside the values) | 330,000 tested, 0.33% active;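 active = mean inhibition over replicate wells above about 20%, limit read from the data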;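 note: 0% = compound-free wells with enzyme and 100% = wells lacking proteasome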
Target sequence (Q9Y5K5 whole entry, looked up): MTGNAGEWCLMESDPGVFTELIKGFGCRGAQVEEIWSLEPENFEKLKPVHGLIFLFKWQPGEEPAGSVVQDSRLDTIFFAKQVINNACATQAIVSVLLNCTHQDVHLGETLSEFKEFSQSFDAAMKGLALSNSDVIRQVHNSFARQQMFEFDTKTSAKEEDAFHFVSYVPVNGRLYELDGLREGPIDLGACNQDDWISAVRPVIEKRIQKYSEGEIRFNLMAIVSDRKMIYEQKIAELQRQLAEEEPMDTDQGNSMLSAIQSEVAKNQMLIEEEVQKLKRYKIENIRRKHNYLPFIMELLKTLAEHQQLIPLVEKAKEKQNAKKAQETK
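Material: human UCH37 enzyme supplied as purified proteasome complex / Amount: 0.15 nM proteasome as dispensed / Buffer or medium: pH 7.4 Tris-HCl (50 mM) with ovalbumin, ATP-MgCl2, DTT / Times: preincubation 30 min, reaction 25 min, room temperature / Technique: AMC fluorescence from Ub-AMC cleavage, excitation 355 nm, emission 460 nm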
Neddylation inh – inhibitors of cullin neddylation, primary screen, biochemical, TR-FRET, uHTS, NAE and Ubc12; 360,000 tested, 0.58% active; inhibition, % at 25 µM; NEDD8-conjugating enzyme Ubc12 (Homo sapiens) + NEDD8-activating enzyme E1 regulatory …; in the data active = inhibition above about 36%
Fh CTSL1 inh – Fasciola hepatica cathepsin L1 inhibitors, primary screen, counter-screen for PFM18AAP inhibitor project, biochemical, QFRET, fluorogenic peptide substrate; recombinant F. hepatica cathepsin L1, Z-Leu-Arg-MCA fluorescence; inhibition, % at 5.96 µM; 300,000 tested, 0.49% active; AID 1906, 2009;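 active = inhibition above the mean of all tested compounds plus 3 SD, set per screening campaign, cut at about 17% in these data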;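 note: 0% = plate median of test compound wells and 100% = 1 µM Z-Phe-Ala-diazomethylketone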
SUMO HTRF inh – inhibitors of in vitro SUMOylation cascade, primary screen, biochemical, HTRF, uHTS; inhibition, % at 35 µM; SUMO-conjugating enzyme UBC9 (Homo sapiens), P63279; HTRF SUMOylation assay, SAE1/SAE2 + UBC9; 290,000 tested, 0.36% active; in the data active = inhibition above about 50%, passing the limit was not always enough
Target sequence (P63279 whole entry, looked up): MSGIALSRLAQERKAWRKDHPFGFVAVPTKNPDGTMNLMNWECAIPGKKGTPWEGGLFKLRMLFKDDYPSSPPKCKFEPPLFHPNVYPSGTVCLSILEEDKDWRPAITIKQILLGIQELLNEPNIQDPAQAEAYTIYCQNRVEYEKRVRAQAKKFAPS
* = called active by the depositor; . = no result shown. The list is not random: actives were taken first. Their share in the collection is about 1.4%.

SMILES | UCH37 DUB inh | Neddylation inh | Fh CTSL1 inh | SUMO HTRF inh
CC(=NNC(=O)CNC(=O)C(c1ccccc1)c1ccccc1)c1ccc(C(C)(C)C)cc1 | -0.3 | . | . | .
CCn1nc(C)c(/C=N/NC(=O)c2ccc3c(c2)c(C)c(C)n3Cc2ccccc2)c1C | . | 40.0* | 2.2 | -25.9
Cc1ccc(N2C(=O)[C@@H]3[C@H](C2=O)C2c4ccccc4C=CN2[C@@H]3C(=O)c2ccco2)cc1 (stereo not given in full) | 4.1 | -19.5 | . | 44.8
c1ccc(-c2cc3ncccc3cn2)cc1 | 0.9 | 3.9 | . | .
COc1ccc(/C=C(/NC(=O)c2ccc(C)cc2)C(=O)NCc2ccncc2)cc1 | 5.9 | -11.8 | 20.8* | .
COc1ccc(OC)c(/C=C2\S/C(=N/NC(=O)c3ccc4ccccc4c3)NC2=O)c1 | -3.1 | 47.8* | 6.7 | .
O=C(/C=C/c1ccc(Cl)cc1)N(Cc1ccccc1)c1ccccn1 | 27.2* | 5.3 | 0.5 | 7.0
CC(=O)N(/N=C1\Sc2ccccc2C1=O)c1ccccc1C | . | -29.3 | 87.1* | 40.3
O=C1C(Cl)=C(N2CCCCCC2)C(=O)N1c1ccc(Cl)cc1 | 2.1 | -9.6 | 10.9 | -7.8
O=c1c(=Cc2cc([N+](=O)[O-])cc([N+](=O)[O-])c2O)sc2nc3ccccc3n12 | 27.0* | . | . | .
c1coc(-c2nnc(-c3cccs3)o2)c1 | -122.3 | . | 2.9 | 7.8
CN1CCN(c2ccccc2C=NNC(=O)c2cccnc2)CC1 | 5.5 | . | . | .
COc1ccc(C=NNC(=O)c2sccc2C)cc1Cn1nc(C)cc1C | -0.8 | . | . | .
O=[N+]([O-])c1ccc(NN=C2CC3CC=CC23)cc1 (stereo not given) | 5.2 | . | . | .
COC(=O)C1=CO[C@@H](O[C@@H]2O[C@H](CO)[C@@H](O)[C@H](O)[C@H]2O)C2C(CO)=CCC12 (stereo not given in full) | -0.8 | -25.2 | . | .
COCCNC(=O)c1cc2c(=O)[nH]c3ccccc3c2s1 | -264.9 | 39.7* | 6.6 | -3.2
O=C(O)CN1C(=O)/C(=C\c2cc(Br)ccc2OCc2ccc([N+](=O)[O-])cc2)SC1=S | 20.4* | -11.3 | 8.9 | 50.7*
NC(=S)N=Nc1ccc(NN=C(N)N)cc1 | 7.1 | -19.6 | 45.9* | -13.3
CC(=O)Nc1ccc(NC(=O)N2CCCCC2)cc1 | 0.7 | -1.1 | 20.1* | 4.5
Clc1ccc(C=NNc2ccccc2)cc1 | 6.3 | . | . | .
O=C(NN=Cc1ccc(Br)s1)c1ccncc1 | 10.3 | . | . | .
COC1=C/C(=C/c2c(N)n3nc(-c4ccc(C)cc4)sc3nc2=O)C=CC1=O | 7.0 | -36.8 | . | -8.4
CCCCN(C)C(=O)c1cc2cc3ccc(OC)cc3nc2s1 | -77.2 | 42.5* | 2.9 | 16.9
O=C1C(Cl)=C(N2CCOCC2)C(=O)N1c1cccc(C(F)(F)F)c1 | 7.6 | -8.0 | 23.2* | 7.6
Cn1c(CNC(=O)CCNC(=O)c2cccc(Br)c2)cc(=O)n(C)c1=O | 4.3 | -0.8 | 36.1* | -13.7
SMILES | UCH37 DUB inh | Neddylation inh | Fh CTSL1 inh | SUMO HTRF inh
CCOc1cc(N2CCOCC2)c(OCC)cc1NC(=O)COC(=O)c1cc2ccccc2cc1O | 2.1 | 0.6 | 57.6* | 2.4
CCc1ccccc1NN=C(C)c1c(O)cc(C)oc1=O | 4.8 | . | . | .
CCN(CC)c1ccc(/C=C2\C(=N)N3N=C(CC(=O)N4CCOCC4)SC3=NC2=O)cc1 | 21.2* | -389.3 | 3.9 | -7.1
COc1ccc(/C=C/C(=O)Oc2cccc(C=NNC(=O)COc3c(C)cccc3C)c2)cc1 | -2.0 | . | . | .
CC(C)=CCSc1nnc([C@@H](NC(=O)OC(C)(C)C)C(C)C)o1 | 4.8 | 4.1 | 36.5* | -13.0
CSc1nnc(-c2ccco2)c(-c2ccco2)n1 | 11.5 | -15.0 | 53.0* | .
CCCCN(C(=O)CCCSc1nc2ccccc2[nH]1)c1c(N)n(Cc2ccccc2)c(=O)[nH]c1=O | -0.9 | -2.5 | 0.3 | -1.8
COc1ccc(CN2CC(C(=O)NCCc3ccc(C)cc3)CC2=O)cc1 (stereo not given) | -1.8 | -1.0 | -2.7 | 13.5
Cc1ccc(SCc2cc(=O)[nH]c(N3CCN(C)CC3)n2)cc1 | 27.5* | -4.3 | 8.3 | 15.1
CC1=C(C(=O)OC(C)C)C(c2cncc(-c3ccc(F)cc3)c2)C(C#N)=C(N)O1 (stereo not given) | 1.6 | 4.8 | 18.5* | 17.6
CCN(C(=O)COc1ccccc1[N+](=O)[O-])C1CCS(=O)(=O)C1 (stereo not given) | 1.5 | -2.2 | -0.8 | 2.2
Cc1cc(/C=C2/C(=O)NN(c3ccccc3)C2=O)c(C)n1-c1ccc(O)cc1 | 0.7 | 8.9 | 0.1 | -3.0
